From ChEMBL document CHEMBL1147115 (2007)
Values after ≈ are worked out from the molar mass of the structure shown.

Legend:
Klebsiella pneumoniae [1] = assay: Antimicrobial activity against ESBL producing Klebsiella pneumoniae 268 isolate; assay type: functional
Escherichia coli [2] = assay: Antimicrobial activity against ESBL producing Escherichia coli 321 isolate; assay type: functional
Klebsiella pneumoniae [3] = assay: Antimicrobial activity against ESBL producing Klebsiella pneumoniae 261 isolate infected thigh infection model ICR mouse; assay type: functional, Thigh muscle
Outline: (§1)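 Female ICR mice (~25 g) were made neutropenic with cyclophosphamide ip (150 and 100 mg/kg, days −4 and −1) and renally impaired with uranyl nitrate 5 mg/kg ip (day −3). Each thigh got 0.1 ml of 10^5 CFU/ml (or 10^7 for high inoculum) im 2 h pre-therapy. Human-simulated regimens were given sc, three mice per group, for 24 h. Efficacy was the log10 CFU/thigh change versus 0-h controls.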

Klebsiella pneumoniae [4] = assay: Antimicrobial activity against ESBL producing Klebsiella pneumoniae 264 isolate; assay type: functional
Escherichia coli [5] = assay: Antimicrobial activity against ESBL producing Escherichia coli 130 isolate; assay type: functional
Klebsiella pneumoniae [6] = assay: Antimicrobial activity against ESBL producing Klebsiella pneumoniae 260 isolate; assay type: functional
Klebsiella pneumoniae [7] = assay: Antimicrobial activity against ESBL producing Klebsiella pneumoniae 265 isolate infected thigh infection model ICR mouse; assay type: functional, Thigh muscle; outline: as §1
Escherichia coli [8] = assay: Antimicrobial activity against ESBL producing Escherichia coli 311 isolate; assay type: functional
Klebsiella pneumoniae [9] = assay: Antimicrobial activity against ESBL producing Klebsiella pneumoniae 257 isolate infected thigh infection model ICR mouse; assay type: functional, Thigh muscle; outline: as §1
Escherichia coli [10] = assay: Antimicrobial activity against ESBL producing Escherichia coli 315 isolate infected thigh infection model ICR mouse; assay type: functional, Thigh muscle; outline: as §1
Klebsiella pneumoniae [11] = assay: Antimicrobial activity against ESBL producing Klebsiella pneumoniae 266 isolate infected thigh infection model ICR mouse; assay type: functional, Thigh muscle; outline: as §1
Klebsiella pneumoniae [12] = assay: Antimicrobial activity against ESBL producing Klebsiella pneumoniae 230 isolate; assay type: functional
Escherichia coli [13] = assay: Antimicrobial activity against ESBL producing Escherichia coli 285 isolate; assay type: functional
Klebsiella pneumoniae [14] = assay: Antimicrobial activity against ESBL producing Klebsiella pneumoniae 262 isolate infected thigh infection model ICR mouse; assay type: functional, Thigh muscle; outline: as §1
Escherichia coli [15] = assay: Antimicrobial activity against ESBL producing Escherichia coli 243 isolate infected thigh infection model ICR mouse; assay type: functional, Thigh muscle; outline: as §1
Klebsiella pneumoniae [16] = assay: Antimicrobial activity against ESBL producing Klebsiella pneumoniae 60 isolate; assay type: functional
Klebsiella pneumoniae [17] = assay: Antimicrobial activity against ESBL producing Klebsiella pneumoniae 255 isolate infected thigh infection model ICR mouse; assay type: functional, Thigh muscle; outline: as §1
Klebsiella pneumoniae [18] = assay: Antimicrobial activity against ESBL producing Klebsiella pneumoniae 60 isolate infected thigh infection model ICR mouse; assay type: functional, Thigh muscle; outline: as §1
Escherichia coli [19] = assay: Antimicrobial activity against ESBL producing Escherichia coli 118 isolate; assay type: functional
Klebsiella pneumoniae [20] = assay: Antimicrobial activity against ESBL producing Klebsiella pneumoniae 256 isolate infected thigh infection model ICR mouse; assay type: functional, Thigh muscle; outline: as §1
Escherichia coli [21] = assay: Antimicrobial activity against ESBL producing Escherichia coli 312 isolate infected thigh infection model ICR mouse; assay type: functional, Thigh muscle; outline: as §1
Klebsiella pneumoniae [22] = assay: Antimicrobial activity against ESBL producing Klebsiella pneumoniae 225 isolate infected thigh infection model ICR mouse; assay type: functional, Thigh muscle; outline: as §1
Escherichia coli [23] = assay: Antimicrobial activity against ESBL producing Escherichia coli 130 isolate infected thigh infection model ICR mouse; assay type: functional, Thigh muscle; outline: as §1
Escherichia coli [24] = assay: Antimicrobial activity against ESBL producing Escherichia coli 310 isolate; assay type: functional
Escherichia coli [25] = assay: Antimicrobial activity against Escherichia coli 120 isolate; assay type: functional
Escherichia coli [26] = assay: Antimicrobial activity against ESBL producing Escherichia coli 322 isolate; assay type: functional
Escherichia coli [27] = assay: Antimicrobial activity against ESBL producing Escherichia coli 321 isolate infected thigh infection model ICR mouse; assay type: functional, Thigh muscle; outline: as §1
Escherichia coli [28] = assay: Antimicrobial activity against ESBL producing Escherichia coli 285 isolate infected thigh infection model ICR mouse; assay type: functional, Thigh muscle; outline: as §1
Escherichia coli [29] = assay: Antimicrobial activity against ESBL producing Escherichia coli 320 isolate; assay type: functional
Klebsiella pneumoniae [30] = assay: Antimicrobial activity against ESBL producing Klebsiella pneumoniae 101 isolate; assay type: functional
Klebsiella pneumoniae [31] = assay: Antimicrobial activity against ESBL producing Klebsiella pneumoniae 225 isolate; assay type: functional
Klebsiella pneumoniae [32] = assay: Antimicrobial activity against ESBL producing Klebsiella pneumoniae 263 isolate; assay type: functional
Escherichia coli [33] = assay: Antimicrobial activity against Escherichia coli ATCC 25922 isolate; assay type: functional
Klebsiella pneumoniae [34] = assay: Antimicrobial activity against ESBL producing Klebsiella pneumoniae 259 isolate infected thigh infection model ICR mouse; assay type: functional, Thigh muscle; outline: as §1

C[C@@H](O)[C@H]1C(=O)N2C(C(=O)O)=C(S[C@@H]3CN[C@H](C(=O)Nc4cccc(C(=O)O)c4)C3)[C@H](C)[C@H]12
MIC (Klebsiella pneumoniae [1]): 0.25 µg/mL (≈ 0.526 µM) | MIC (Escherichia coli [2]): 0.012 µg/mL (≈ 0.0252 µM) | fT>MIC (Klebsiella pneumoniae [3]): 0% | MIC (Klebsiella pneumoniae [4]): 4 µg/mL (≈ 8.41 µM) | MIC (Escherichia coli [5]): 1 µg/mL (≈ 2.1 µM) | MIC (Klebsiella pneumoniae [6]): 1 µg/mL (≈ 2.1 µM) | fT>MIC (Klebsiella pneumoniae [7]): 40% | MIC (Escherichia coli [8]): 4 µg/mL (≈ 8.41 µM) | fT>MIC (Klebsiella pneumoniae [9]): 0% | fT>MIC (Escherichia coli [10]): 77% | fT>MIC (Klebsiella pneumoniae [11]): 0% | MIC (Klebsiella pneumoniae [12]): 0.094 µg/mL (≈ 0.198 µM) | MIC (Escherichia coli [13]): 0.023 µg/mL (≈ 0.0484 µM) | fT>MIC (Klebsiella pneumoniae [14]): 0% | fT>MIC (Escherichia coli [15]): 67% | MIC (Klebsiella pneumoniae [16]): 0.012 µg/mL (≈ 0.0252 µM) | fT>MIC (Klebsiella pneumoniae [17]): 20% | fT>MIC (Klebsiella pneumoniae [18]): 90% | MIC (Escherichia coli [19]): 0.012 µg/mL (≈ 0.0252 µM) | fT>MIC (Klebsiella pneumoniae [20]): 0% | fT>MIC (Escherichia coli [21]): 53% | fT>MIC (Klebsiella pneumoniae [22]): 87% | fT>MIC (Escherichia coli [23]): 30% | MIC (Escherichia coli [24]): 0.064 µg/mL (≈ 0.135 µM) | MIC (Escherichia coli [25]): 0.03 µg/mL (≈ 0.0631 µM) | MIC (Escherichia coli [26]): 0.012 µg/mL (≈ 0.0252 µM) | fT>MIC (Escherichia coli [27]): 90% | fT>MIC (Escherichia coli [28]): 80% | MIC (Escherichia coli [29]): 0.5 µg/mL (≈ 1.05 µM) | MIC (Klebsiella pneumoniae [30]): 0.094 µg/mL (≈ 0.198 µM) | MIC (Klebsiella pneumoniae [31]): 0.016 µg/mL (≈ 0.0336 µM) | MIC (Klebsiella pneumoniae [32]): 8 µg/mL (≈ 16.8 µM) | MIC (Escherichia coli [33]): 8 ng/mL (≈ 0.0168 µM) | fT>MIC (Klebsiella pneumoniae [34]): 0%
